Compounds with a hit are over-represented: about 3.1% of the library has one in this group of screens.
Ecoli rRNA inh: reduced GFP signal of wild-type E. coli, primary screen, bacterial rRNA inhibitor project, GFP/RFP fluorescence, OD600, single point | E. coli WT GFP vs humanized-ribosome RFP mutants, 24 h; stronger effect = lower value; DMSO median 0, no signal -100 | GFP signal change (wild-type ribosome), % (concentration not given with the values) | 350,000 compounds, 1.6% hits | AID 720706, 2013;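 active = significant combined selectivity score with lowered wild-type GFP, culture density cut under 30%, mutant RFP and density less affected; inactive = any of these conditions unmet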
SIRT5 block: SIRT5 desuccinylase inhibitors, primary screen, biochemical, fluorescence imaging, single point, set 5; inhibition, % at 15 µM; 330,000 compounds, 1.1% hits; AID 652115, 2013; NAD-dependent protein deacylase sirtuin-5, mitochondrial (Homo sapiens), Q9NXA8; Purified SirT5, succinyl-peptide AMC, trypsin-coupled fluorescence; in the data active = inhibition above about 15%; inconclusive = no clear call, values can overlap the other calls
Target sequence (Q9NXA8 whole entry, looked up): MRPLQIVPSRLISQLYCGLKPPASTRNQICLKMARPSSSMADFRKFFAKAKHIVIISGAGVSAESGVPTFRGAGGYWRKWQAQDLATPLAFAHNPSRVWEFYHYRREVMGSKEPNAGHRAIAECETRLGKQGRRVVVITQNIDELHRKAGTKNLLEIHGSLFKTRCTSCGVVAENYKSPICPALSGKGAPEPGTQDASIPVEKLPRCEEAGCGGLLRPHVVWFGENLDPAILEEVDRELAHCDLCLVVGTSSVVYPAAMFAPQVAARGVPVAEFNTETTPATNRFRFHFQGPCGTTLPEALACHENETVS
S100A4 inh HTS: inhibitors of S100A4-myosin IIA peptide binding, primary screen, biochemical, fluorescence polarization, TAMRA-MyoIIA peptide. Protein S100-A4 (Homo sapiens), P26447. inhibition, % at 10.7 µM. 360,000 compounds, 0.14% hits. AID 652163, 2013;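 active = mean inhibition of at least 70% across replicates, with every replicate also reaching that level; inconclusive = mean inhibition reaches 70% but some replicates fall short; inactive = mean inhibition below 70%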
Target sequence (P26447 whole entry, looked up): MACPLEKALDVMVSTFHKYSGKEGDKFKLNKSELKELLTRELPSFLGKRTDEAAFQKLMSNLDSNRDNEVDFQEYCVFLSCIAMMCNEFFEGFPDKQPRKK
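Test system: S100A4 monomer protein; Medium: HEPES pH 7.2 with CaCl2, KCl, NaCl, DTT, Triton; Probe or stimulus: TAMRA-labelled myosin IIA heavy-chain peptide probe, 5 nM; Doses: one dose per compound; Times: polarization read 5 min after assay mix addition, stable 5–60 min; Benchmarks: neutral control DMSO, positive control TFP.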
CFTR F508del cor: F508del CFTR correction, initial screen, CFBE line, single point | CFBE cells, YFP halide quenching; stimulated with forskolin plus potentiator P3; % fluorescence drop versus neutral controls | activity (quench increase), % at 7.58 µM | 350,000 compounds, 0.36% hits | AID 720511, 2013;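 active = mean added fluorescence quench of at least 8% versus neutral control, with both replicates also reaching 8%; inconclusive = only one of the mean or replicate conditions met; inactive = mean below 8% and not both replicates reaching 8%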;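 also: cells transiently co-express mutant CFTR-F508del with the halide-sensitive YFP; corrector assay measuring rescue of mutant channel to the surface after 24 h compound exposure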
ERAP1 inh: human ERAP1 aminopeptidase inhibitors, primary screen, biochemical, single point, plate reader | Endoplasmic reticulum aminopeptidase 1 (Homo sapiens), Q9NZ08 | recombinant ERAP1, Leu-AMC fluorescence, 60 min | inhibition, % at 10.7 µM | 340,000 compounds, 0.15% hits | AID 652197, 2013;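 active = mean replicate inhibition of at least 30%, or all replicates individually reaching that 30% level; inactive = mean below 30% and not every replicate reaching it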;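 also: 0% = neutral control wells and 100% = L-leucinethiol positive control wells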
AID977621: growth inhibition of wild-type GFP E. coli, dose response, H69 mutant RFP, cherry-pick; shares compounds with Ecoli rRNA inh; E. coli wild-type GFP strain growth, fluorescence, 24 h; activity change, negative = inhibition at 50 µM; 1,900 tested, under 10 active; AID 977621, 2014;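 active = Wild-type ribosome reporter drop at least double the humanized mutant ribosome reporter drop, growth loss under a set limit; inconclusive = no clear call, values can overlap the other calls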;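 also: wild-type GFP and H69 mutant RFP strains grown together 50/50 in each well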
AID977628: E. coli growth inhibition, wild-type GFP versus h24 humanized RFP strain, dose response, h24 mutant RFP vs wild-type GFP, cherry-pick; shares compounds with Ecoli rRNA inh; 1,900 tested, under 10 active; activity change, negative = inhibition at 50 µM; E. coli WT GFP strain growth, fluorescence, 24 h;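 active = compound lowering the normal-ribosome reporter at least twice as much as the humanized-ribosome reporter, growth loss under a set limit; inconclusive = no clear call, values can overlap the other calls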;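 also: wild-type GFP and h24 humanized RFP strains co-cultured 1 to 1 per well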
* = called active by the depositor; ? = inconclusive; nt = no result shown; ! = not active in a repeat.

SMILES | Ecoli rRNA inh | SIRT5 block | S100A4 inh HTS | CFTR F508del cor | ERAP1 inh | AID977621 | AID977628
C[C@@H]1CCCCO[C@H](CN(C)Cc2ccc(C(F)(F)F)cc2)[C@@H](C)CN([C@H](C)CO)C(=O)c2cc(NS(=O)(=O)c3ccc(Cl)cc3)ccc2O1 | 1 | -1 | -27 | -1 | 4 | nt | nt
Cc1ccc(S(=O)(=O)Nc2cccc3c2O[C@H](CN(C)Cc2ccc(-c4ccccc4)cc2)[C@@H](C)CN([C@@H](C)CO)C3=O)cc1 | 4 | 4 | -2 | -1 | -2 | nt | nt
COc1ccc(S(=O)(=O)Nc2ccc3c(c2)C(=O)N([C@H](C)CO)C[C@H](C)[C@H](CN(C)C(=O)Nc2ccc(F)cc2)O3)cc1 | 0 | 12 | 10 | 0 | 0 | nt | nt
CO[C@@H](CN(C)Cc1cc(F)ccc1F)[C@@H](C)CN(C(=O)Nc1ccc(F)cc1)[C@@H](C)CO | -5 | -5 | 1 | 0 | 2 | nt | nt
O=C(C[C@H]1C=C[C@H](NC(=O)CN2CCOCC2)[C@H](CO)O1)NCCc1ccncc1 | 0 | 1 | 10 | 3 | 2 | nt | nt
C[C@@H]1CN([C@@H](C)CO)S(=O)(=O)c2ccc(-c3ccc(F)cc3)cc2O[C@@H]1CN(C)S(C)(=O)=O | -10 | 10 | 3 | 1 | 0 | nt | nt
CC(C)C#Cc1ccc([C@H]2[C@H](CO)N3C(=O)CN(C(=O)Cc4ccccc4)C[C@@H]23)cc1 | 4 | -2 | 7 | -3 | 0 | nt | nt
C[C@@H]1CN([C@H](C)CO)C(=O)c2cc(NS(=O)(=O)c3ccc(Cl)cc3)ccc2O[C@@H]1CN(C)C(=O)Nc1ccc(C(F)(F)F)cc1 | -2 | nt | nt | 0 | nt | nt | nt
CN1C[C@H]2[C@@H](c3ccccc31)[C@H](CO)N2C(=O)Nc1cccc(F)c1 | -4 | -1 | 3 | -3 | -2 | nt | nt
Cc1cccc(NC(=O)c2sc3nc(-c4ccccc4)cn3c2C)n1 | -18* | -1 | -1 | 0 | -1 | -12 | nt
NC(=S)N/N=C/c1ccc(-c2ccccc2)o1 | 3 | 0 | 5 | 2 | 3 | nt | nt
O=C(Cc1ccc(Cl)cc1)c1ccc(O)cc1 | -37* | 0 | 4 | -2 | -2 | -3.6 | ?
COC(=O)c1ccc2nc(-c3ccc(OC)c(OC)c3)c(Cc3ccc(C)cc3)n2c1 | -15* | -2 | -9 | -2 | -1 | -19 | nt
c1ccc(-c2csc(Nc3ccccn3)n2)cc1 | -19 | -5 | 0 | 3 | -3 | nt | nt
COc1ccc2nc(SCC(=O)Nc3ccccc3)[nH]c2c1 | -20* | -1 | 3 | nt | -5 | -21 | nt
Cc1ccc(NC(=O)C[n+]2cc(-c3ccccc3)n3c2CCC3)cc1 | -40* | -1 | 1 | 6 | 3 | 4.9 | ?
Cc1ccccc1-n1ncc2c1CC(C)(C)CC2NC(=O)CCN1Cc2ccccc2C1=O (stereo unspecified) | -24* | 1 | 3 | -1 | 0 | -11 | nt
COc1ccc(CSc2nc3ccccc3c(=O)n2CCCN2CCOCC2)cc1F | -28* | -2 | -2 | -1 | -3 | -4.5 | -18
C[C@@H]1CN([C@H](C)CO)C(=O)CCCn2nncc2CO[C@@H]1CN(C)C(=O)Nc1ccc(C(F)(F)F)cc1 | -18* | -15 | -5 | -2 | 2 | -15 | ?
Fc1cccc(Cc2noc(CN3CCCCC3CCc3ccccn3)n2)c1 (stereo unspecified) | -25* | -1 | -1 | 0 | -2 | nt | -14
O=C(Cc1cccnc1)N[C@H]1CC[C@H](CCNS(=O)(=O)c2ccccc2Cl)O[C@@H]1CO | -2 | -1 | 0 | 2 | 0 | nt | nt
Cc1ccc(/C=N/NC(=O)c2nnn(-c3nonc3N)c2CN(C)c2ccccc2)s1 | 8 | 5 | -1 | 1 | -3 | nt | nt
Cn1c(SCc2cccc(Cl)c2)nc(C(F)(F)F)cc1=O | -3 | 1 | 7 | 3 | 3 | nt | nt
C[C@@H]1CCCCO[C@H](CN(C)C(=O)Cc2ccccc2)[C@H](C)CN([C@H](C)CO)C(=O)c2cc(NC(=O)Nc3ccc(F)cc3)ccc2O1 | 4 | 2 | -8 | -2 | -3 | nt | nt
CN(C)C(=O)c1cccc(-c2ccc(C3[C@H]4CNC[C@@H]3N4S(=O)(=O)c3ccccc3F)cc2)c1 (stereo partly specified) | -22*! | nt | nt | -3 | nt | -8 | ?
SMILES | Ecoli rRNA inh | SIRT5 block | S100A4 inh HTS | CFTR F508del cor | ERAP1 inh | AID977621 | AID977628
Cc1noc(C)c1NC(=O)Nc1ccc2c(c1)C(=O)N([C@@H](C)CO)C[C@@H](C)[C@H](CN(C)C(=O)Nc1ccc3c(c1)OCO3)OCCCC[C@H](C)O2 | -2 | -2 | 1 | -4 | 0 | 1.3 | ?
O=C(Cc1coc2ccc3ccccc3c12)NCc1ccccc1 | -26* | -2 | 0 | 1 | -2 | -0.56 | nt
C[C@H]1CN([C@@H](C)CO)C(=O)c2cc(NS(=O)(=O)c3cn(C)cn3)ccc2O[C@@H]1CN(C)C | -2 | 0 | 16 | 1 | 1 | nt | nt
CN(c1ccc(C(=O)Nc2cccc(O)c2)cc1)S(=O)(=O)c1ccccc1 | -27 | -3 | -2 | -2 | 2 | nt | nt
O=C(Nc1nc(-c2ccccn2)cs1)c1cc(Cl)ccc1[N+](=O)[O-] | -50 | -3 | -6 | -4 | -1 | nt | nt
C[C@@H]1CN([C@@H](C)CO)C(=O)c2cc(NS(=O)(=O)c3cn(C)cn3)ccc2O[C@H]1CN(C)C | -1 | 0 | 48 | -1 | 1 | nt | nt
CC(C)(C)c1ccc(S(=O)(=O)NC(=O)C2(C)CCN2C(=O)CC2CCCCC2)cc1 (stereo unspecified) | nt | 0 | 9 | 3 | 0 | nt | nt

Assay outcomes as filed in PubChem BioAssay.
